Data reported in paper PMC5503752 (Biophysical chemistry, 2017).
pKd: −log10 of the molar value. Where two headings read alike, the source gives them in different places. Blank lines part the entries; values can stand above or below the molecule they belong to.

Legend:
[1] = test system: sites III and IV of CaM bound to the NaV1.2 IQ motif; test: Simulation of calcium binding to CaM bound to the NaV1.2 IQ motif
Outline: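 Calcium binding to sites III and IV of IQ-bound CaM was simulated by thermodynamic linkage. Inputs were earlier-measured calcium-binding energies of CaM alone (ΔG1 −7.76, ΔG2 −15.92 kcal/mol) and the apo-versus-Ca2+ difference in IQ binding. The simulation used a total free energy of −13.99 kcal/mol and the same cooperativity as free CaM.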

[2] = test system: CaM; settings: absence of IQ motif; same conditions as this study; cited from earlier work
[3] = test system: CaM bound to NaV1.2 IQ motif; settings: cited from earlier work
[4] = biological target: rat NaV1.2 IQ motif (residues 1901-1927) in YFP-CFP biosensor; test: CaM titrations of NaV1.2IQ YFP-CFP FRET biosensor; format: binding; settings: for pKd: read-out: Kd, apo CaM, apo (no CaCl2), pH 7.4, 22 °C, calculated from average ΔG
Outline: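 Rat NaV1.2 residues 1901–1927 inserted between YFP and CFP, expressed in BL21(DE3) (IPTG, 40 h, 18 °C), used as clarified lysate. Biosensor at 0.5 nM (apo) to 5 nM (Ca2+). Titrant: paramecium-sequence CaM or its domains.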

[5] = test system: NaV1.5 DIII-DIV linker; settings: cited from earlier work
[6] = test system: NaV1.2IQ biosensor; format: binding, rat; settings: for fractional decrease/change in YFP intensity of biosensor, apo: [CaM]:[biosensor] = 10^3:1, biosensor 4 nM, excitation 430 nm, YFP 525 nm
Outline: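 Steady-state emission spectra were recorded with 430 nm excitation, showing CFP at 475 nm and YFP at 525 nm. Samples were biosensor alone or with >10^3-fold excess apo or Ca2+-saturated CaM, CaMN or CaMC, in titration buffer at pH 7.4 and 22 °C. Spectra were buffer-subtracted, dilution-corrected and normalized to free-biosensor intensity at 525 nm. Fractional YFP decrease was taken at λmax.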

[7] = test system: NaV1.2 IQ motif; design: species or system rat; settings: free [CaM] 50–100 nM (estimated)
Outline: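 Single-site fractional saturation isotherms of the IQ motif by apo or calcium-saturated CaM were simulated from the single-site binding equation. Input was the free energies measured by biosensor titration.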

[8] = test system: rat Nav1.2IQp; settings: thermodynamic linkage analysis; cited from earlier work
[9] = test system: IQ motifs of NaV1.2, 1.5, and 1.6; settings: cited from earlier work
[10] = test system: ryanodine receptor RyR1; settings: cited from earlier work
[11] = test system: CaV1.2 IQ motif; settings: cited from earlier work

total free energy of calcium binding to sites III and IV of CaM bound to NaV1.2 IQ motif ([1]; simulation for illustration, same cooperativity as CaM alone): -13.99 kcal/mol
Molecule: [Ca+2] [calcium]
ΔG1 (printed AG1) of calcium binding to CaM alone [2]: -7.76 kcal/mol
ΔG2 of calcium binding to CaM alone [2]: -15.92 kcal/mol
calcium equivalents (ions per CaM) required for saturation ([3]; CaM bound to NaV1.2 IQ motif, NMR titration): 4
calcium-binding affinity of sites III and IV (CaMC) in CaM-IQp complex [3]: diminished

pKd [4]: 7.94
calcium-saturated CaMC bound to NaV1.2-IQ ([1]; neuronal intracellular Ca^2+ range centered on 10 03BCM, simulation, Fig. 7B): 50–75%
Molecule: C-domain of CaM [CaMC]
affinity of CaMC for NaV1.5 DIII-DIV linker [5]: micromolar affinity

ratio of Kd, (Ca^2+)4-CaM over apo CaM (higher, weaker) ([4]; (Ca^2+)4-CaM vs apo CaM): ~ 30 fold
pKd [4]: 8.49
predicted occupancy of IQ motif by (Ca^2+)4-CaM at high calcium ([1]; 10 03BCM free calcium): ~ 68%
predicted occupancy of NaV1.2 IQ motif, (Ca^2+)4-CaM [7]: 37–54%
predicted occupancy of NaV1.2 IQ motif, apo CaM [7]: 94–97%
Molecule: Calmodulin [CaM]
fractional decrease/change in YFP intensity of biosensor, apo [6]: 36%
relative affinity of apo vs calcium-saturated CaM for rat Nav1.2IQp [8]: binds more favorably than calcium-saturated CaM
affinity for apo CaM relative to (Ca^2+)4-CaM, NaV IQ motifs [9]: higher affinity for apo CaM than (Ca^2+)4-CaM
effect on RyR1 ([10]; listed as apo CaM): activated
effect on RyR1 ([10]; listed as calcium-saturated CaM): inhibited
affinity of (Ca^2+)4-CaM relative to apo CaM for CaV1.2 IQ motif [11]: higher affinity for (Ca^2+)4-CaM than apo CaM

binding to NaV1.2IQ biosensor, in words ([4]; CaMN, apo and 1 mM calcium): negligible binding
Molecule: N-domain of CaM [CaMN]
deflection in fluorescence intensity relative to that seen at 50 nM CaMC ([6]; 50 pM CaMN (so in the source) vs 50 nM CaMC): less than 1%
fractional decrease/change in YFP intensity of biosensor, apo [6]: ~ 1%
binding of CaMN to NaV IQ motifs ([9]; NaV1.2, 1.5 and 1.6 IQ motifs): undetectable or very weak binding
